Legend:
THP-1 = experiment: Cytotoxicity against human THP-1 cells assessed as cell viability at 5 uM measured after 18 hrs by MTT assay relative to control; type: cell-based; settings: thp-1, 18 h
Outline: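 THP-1 cells were plated at 10^5/well in RPMI with 10% FBS and penicillin/streptomycin, then given compound at 5 μM final (0.5% DMSO) for 18 h. MTT at 0.5 mg/mL was added for 4–6 h, followed by SDS/HCl lysis buffer overnight. Absorbance was read at 570 nm against a 650 nm reference. Viability was normalized to DMSO as 100%.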

[1] = biological target: Nuclear factor NF-kappa-B complex (Homo sapiens) (UniProt Q00653+P19838+Q04206); experiment: Activation of NF-kappaB in human THP1-Blue NF-kappaB cells co-expressing NFkappaB-inducible SEAP assessed as increase in SEAP activity at 5 uM measured after 20 hrs by quanti-blue based colorimetric assay relative to control; type: cell-based; settings: filed as activator
Sequence of Nuclear factor NF-kappa-B complex (Homo sapiens) (P19838 whole entry, looked up): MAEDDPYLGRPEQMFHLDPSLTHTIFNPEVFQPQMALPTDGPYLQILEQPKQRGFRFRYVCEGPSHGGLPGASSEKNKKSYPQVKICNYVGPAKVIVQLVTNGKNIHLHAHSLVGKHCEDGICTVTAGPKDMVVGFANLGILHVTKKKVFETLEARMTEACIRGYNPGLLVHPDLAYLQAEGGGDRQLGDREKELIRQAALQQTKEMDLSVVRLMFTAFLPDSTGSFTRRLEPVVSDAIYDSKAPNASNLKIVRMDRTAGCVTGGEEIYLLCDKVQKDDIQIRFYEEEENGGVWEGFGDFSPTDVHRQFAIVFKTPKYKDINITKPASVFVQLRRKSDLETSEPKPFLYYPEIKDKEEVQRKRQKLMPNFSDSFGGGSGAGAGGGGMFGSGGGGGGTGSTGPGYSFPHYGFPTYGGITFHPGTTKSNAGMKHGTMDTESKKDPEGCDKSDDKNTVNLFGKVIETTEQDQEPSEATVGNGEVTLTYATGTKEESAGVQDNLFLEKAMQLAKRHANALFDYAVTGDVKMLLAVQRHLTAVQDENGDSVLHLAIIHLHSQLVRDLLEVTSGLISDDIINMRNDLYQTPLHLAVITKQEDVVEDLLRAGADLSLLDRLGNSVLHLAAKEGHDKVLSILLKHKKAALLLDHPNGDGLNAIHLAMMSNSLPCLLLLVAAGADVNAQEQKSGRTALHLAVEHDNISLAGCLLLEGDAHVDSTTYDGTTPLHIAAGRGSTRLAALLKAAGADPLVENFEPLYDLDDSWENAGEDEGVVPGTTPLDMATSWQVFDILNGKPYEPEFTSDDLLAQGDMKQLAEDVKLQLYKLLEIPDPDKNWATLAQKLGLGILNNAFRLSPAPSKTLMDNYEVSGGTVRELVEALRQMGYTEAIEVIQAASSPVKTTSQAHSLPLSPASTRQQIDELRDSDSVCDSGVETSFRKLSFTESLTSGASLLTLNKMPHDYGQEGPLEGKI
Sequence of Nuclear factor NF-kappa-B complex (Homo sapiens) (Q00653 whole entry, looked up): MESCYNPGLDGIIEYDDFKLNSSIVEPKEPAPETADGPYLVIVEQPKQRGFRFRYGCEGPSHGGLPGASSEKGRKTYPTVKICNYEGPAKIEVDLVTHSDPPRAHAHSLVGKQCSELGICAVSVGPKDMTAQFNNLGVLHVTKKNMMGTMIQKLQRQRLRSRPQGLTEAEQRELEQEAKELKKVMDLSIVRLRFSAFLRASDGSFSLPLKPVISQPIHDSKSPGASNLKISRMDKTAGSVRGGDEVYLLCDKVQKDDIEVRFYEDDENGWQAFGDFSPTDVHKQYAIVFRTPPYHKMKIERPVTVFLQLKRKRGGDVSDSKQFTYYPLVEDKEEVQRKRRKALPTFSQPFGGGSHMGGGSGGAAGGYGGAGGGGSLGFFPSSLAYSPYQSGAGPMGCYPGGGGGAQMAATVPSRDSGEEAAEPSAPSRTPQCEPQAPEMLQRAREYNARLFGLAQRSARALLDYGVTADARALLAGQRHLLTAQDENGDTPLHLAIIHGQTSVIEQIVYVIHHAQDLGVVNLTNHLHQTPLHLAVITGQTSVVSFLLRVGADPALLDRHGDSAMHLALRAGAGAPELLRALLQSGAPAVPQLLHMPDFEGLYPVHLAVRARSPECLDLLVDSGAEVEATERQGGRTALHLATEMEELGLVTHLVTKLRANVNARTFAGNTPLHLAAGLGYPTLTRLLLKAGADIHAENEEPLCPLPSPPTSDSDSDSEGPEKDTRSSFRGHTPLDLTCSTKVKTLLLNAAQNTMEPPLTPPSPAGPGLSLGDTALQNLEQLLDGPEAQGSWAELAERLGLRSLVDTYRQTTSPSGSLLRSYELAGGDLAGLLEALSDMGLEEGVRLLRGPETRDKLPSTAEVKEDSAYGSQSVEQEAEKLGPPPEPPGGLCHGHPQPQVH
Sequence of Nuclear factor NF-kappa-B complex (Homo sapiens) (Q04206 whole entry, looked up): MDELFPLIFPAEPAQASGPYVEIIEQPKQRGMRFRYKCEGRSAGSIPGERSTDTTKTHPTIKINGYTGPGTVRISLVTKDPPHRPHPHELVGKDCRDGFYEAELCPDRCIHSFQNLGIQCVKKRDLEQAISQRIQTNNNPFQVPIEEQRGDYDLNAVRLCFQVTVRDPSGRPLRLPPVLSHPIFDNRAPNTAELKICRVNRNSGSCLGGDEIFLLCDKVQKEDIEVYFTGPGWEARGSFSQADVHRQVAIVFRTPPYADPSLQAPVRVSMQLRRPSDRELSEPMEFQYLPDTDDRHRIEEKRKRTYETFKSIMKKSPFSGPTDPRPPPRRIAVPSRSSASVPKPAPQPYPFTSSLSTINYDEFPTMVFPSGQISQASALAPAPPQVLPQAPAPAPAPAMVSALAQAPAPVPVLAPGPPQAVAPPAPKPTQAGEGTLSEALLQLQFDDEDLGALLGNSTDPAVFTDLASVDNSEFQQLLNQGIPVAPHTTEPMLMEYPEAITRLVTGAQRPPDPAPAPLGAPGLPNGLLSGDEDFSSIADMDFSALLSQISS
Outline: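 THP1-Blue NF-κB reporter cells plated at 10^5/well in RPMI with 10% FBS, penicillin/streptomycin and Normocin. Compound added at 5 μM final (0.5% DMSO), then incubated 20 h. Secreted SEAP in the supernatant was read colorimetrically with QuantiBlue at 630 nm. Two-point normalization set vehicle (0.5% DMSO) as 100% and a reference activator as 200%.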

Row | Activity [1] [%] | SMILES | Activity (THP-1) [%]
1 | 99 | Cc1ccc(C)c(-c2csc(NC(=O)c3ccc(S(=O)(=O)N4CCCCC4)cn3)n2)c1 | 94
2 | 118 | C#Cc1sc(NC(=O)c2ccc(S(=O)(=O)N3CCCCC3)cc2)nc1-c1cc(C)ccc1C | 111
3 | 101 | Cc1ccc(C)c(-c2csc(NC(=O)c3ccc(S(=O)(=O)N4CCNCC4)cc3)n2)c1 | 121
4 | 159 | Cc1ccc(C)c(-c2nc(NC(=O)c3ccc(S(=O)(=O)N4CCCCC4)cc3)sc2C)c1 | 97
5 | 99 | Cc1ccc(C)c(-c2nc(NC(=O)c3ccc(S(=O)(=O)N4CCCCC4)cc3)sc2-c2ccccc2)c1 | 
6 | 99 | Cc1ccc(C)c(-c2csc(NCc3ccc(S(=O)(=O)N4CCCCC4)cc3)n2)c1 | 85
7 | 101 | Cc1ccc(C)c(-c2csc(N(C)C(=O)c3ccc(S(=O)(=O)N4CCCCC4)cc3)n2)c1 | 97
8 | 264 | CCC#Cc1sc(NC(=O)c2ccc(S(=O)(=O)N3CCCCC3)cc2)nc1-c1cc(C)ccc1C | 103
9 | 98 | Cc1ccc(-c2csc(NC(=O)c3ccc(S(=O)(=O)N4CCCCC4)cc3)n2)cc1C | 
10 | 103 | CCSc1sc(NC(=O)c2ccc(S(=O)(=O)N3CCCCC3)cc2)nc1-c1cc(C)ccc1C | 
11 | 99 | Cc1ccc(C)c(-c2cnc(NC(=O)c3ccc(S(=O)(=O)N4CCCCC4)cc3)s2)c1 | 101
12 | 179 | Cc1cccc(-c2csc(NC(=O)c3ccc(S(=O)(=O)N4CCCCC4)cc3)n2)c1C | 103
13 | 101 | C#Cc1ccc(C)c(-c2csc(NC(=O)c3ccc(S(=O)(=O)N4CCCCC4)cc3)n2)c1 | 92
14 | 185 | Cc1cccc(C)c1-c1csc(NC(=O)c2ccc(S(=O)(=O)N3CCCCC3)cc2)n1 | 100
15 | 223 | Cc1ccc(C)c(-c2csc(NC(=O)c3ccc(S(=O)(=O)N4CCCCC4)c(Cl)c3)n2)c1 | 88
16 | 99 | CC(C)(C)c1csc(NC(=O)c2ccc(S(=O)(=O)N3CCCCC3)cc2)n1 | 113
17 | 198 | O=C(Nc1nc(-c2cccc3ccccc23)cs1)c1ccc(S(=O)(=O)N2CCCCC2)cc1 | 93
18 | 201 | CCOC1CCN(S(=O)(=O)c2ccc(C(=O)Nc3nc(-c4cc(C)ccc4C)cs3)cc2)CC1 | 117
19 | 109 | CCCCc1sc(NC(=O)c2ccc(S(=O)(=O)N3CCCCC3)cc2)nc1-c1cc(C)ccc1C | 129
20 | 101 | CC(C)(C)Cc1csc(NC(=O)c2ccc(S(=O)(=O)N3CCCCC3)cc2)n1 | 116
21 | 101 | CC(=O)N1CCN(S(=O)(=O)c2ccc(C(=O)Nc3nc(-c4cc(C)ccc4C)cs3)cc2)CC1 | 114

Row | Activity [1] [%] | SMILES | Activity (THP-1) [%]
22 | 98 | Cc1ccc(-c2csc(NC(=O)c3ccc(S(=O)(=O)N4CCCCC4)cc3)n2)c(C)c1 | 102
23 | 99 | CCN(CC)c1sc(NC(=O)c2ccc(S(=O)(=O)N3CCCCC3)cc2)nc1-c1cc(C)ccc1C | 94
24 | 99 | COc1cc(C(=O)Nc2nc(-c3cc(C)ccc3C)cs2)ccc1S(=O)(=O)N1CCCCC1 | 
25 | 203 | CCc1ccc(C)c(-c2csc(NC(=O)c3ccc(S(=O)(=O)N4CCCCC4)cc3)n2)c1 | 102
26 | 114 | Cc1ccc2c(c1)-c1nc(NC(=O)c3ccc(S(=O)(=O)N4CCCCC4)cc3)sc1CC2 | 95
27 | 109 | Cc1ccc2c(c1)-c1nc(NC(=O)c3ccc(S(=O)(=O)N4CCCCC4)cc3)sc1C2 | 89
28 | 120 | Cc1ccc(C)c(-c2csc(NC(=O)c3ccc(S(=O)(=O)N4CCCCC4)cc3Br)n2)c1 | 96
29 | 103 | Cc1ccc(C)c(-c2csc(NC(=O)c3ccc(S(=O)(=O)N4CCCCC4)s3)n2)c1 | 97
30 | 125 | Cc1ccc(C)c(-c2csc(NC(=O)c3ccc(S(=O)(=O)N4CCCCC4)c(N)c3)n2)c1 | 92
31 | 97 | Cc1cc(C)cc(-c2csc(NC(=O)c3ccc(S(=O)(=O)N4CCCCC4)cc3)n2)c1 | 91
32 | 102 | CCOc1sc(NC(=O)c2ccc(S(=O)(=O)N3CCCCC3)cc2)nc1-c1cc(C)ccc1C | 104
33 | 99 | COc1cc(S(=O)(=O)N2CCCCC2)ccc1C(=O)Nc1nc(-c2cc(C)ccc2C)cs1 | 
34 | 115 | Cc1ccc(C)c(-c2csc(NC(=O)c3ccc(S(=O)(=O)N4CCCCC4)c([N+](=O)[O-])c3)n2)c1 | 93
35 | 99 | Cc1ccc(C)c(-c2csc(C(=O)Nc3ccc(S(=O)(=O)N4CCCCC4)cc3)n2)c1 | 91
36 | 99 | Cc1ccc(C)c(-c2c[nH]c(NC(=O)c3ccc(S(=O)(=O)N4CCCCC4)cc3)n2)c1 | 51
37 | 101 | Cc1ccc(C)c(Cc2csc(NC(=O)c3ccc(S(=O)(=O)N4CCCCC4)cc3)n2)c1 | 100
38 | 179 | CCc1sc(NC(=O)c2ccc(S(=O)(=O)N3CCCCC3)cc2)nc1-c1cc(C)ccc1C | 104
39 | 207 | Cc1ccc(Br)cc1-c1csc(NC(=O)c2ccc(S(=O)(=O)N3CCCCC3)cc2)n1 | 91
40 | 127 | Cc1ccc(C)c(-c2csc(NC(=O)c3ccc(S(=O)(=O)N4CCCCC4)cc3Cl)n2)c1 | 87
41 | 133 | Cc1ccc(C)c(-c2nc(NC(=O)c3ccc(S(=O)(=O)N4CCCCC4)cc3)sc2Br)c1 | 84

Continued, molecule first:

Row | SMILES | Activity [1] [%] | Activity (THP-1) [%]
42 | CCCC1CCN(S(=O)(=O)c2ccc(C(=O)Nc3nc(-c4cc(C)ccc4Br)cs3)cc2)CC1 | 191 | 97
43 | CCCCCc1sc(NC(=O)c2ccc(S(=O)(=O)N3CCCCC3)cc2)nc1-c1cc(C)ccc1C | 117 | 108
44 | Cc1ccc(C)c(-c2csc(NS(=O)(=O)c3ccc(C(=O)N4CCCCC4)cc3)n2)c1 | 103 | 69
45 | Cc1ccc(C)c(-c2cccc(NC(=O)c3ccc(S(=O)(=O)N4CCCCC4)cc3)n2)c1 |  | 94
46 | Cc1ccc(C)c(-c2csc(NC(=O)c3ccc(S(=O)(=O)N4CCN(C(=O)OC(C)(C)C)CC4)cc3)n2)c1 | 101 | 132
47 | CCN(c1ccccc1)S(=O)(=O)c1ccc(C(=O)Nc2nc(-c3cc(C)ccc3C)cs2)cc1 | 105 | 81
48 | CCCCN(CCCC)S(=O)(=O)c1ccc(C(=O)Nc2nc(-c3cc(C)ccc3C)cs2)cc1 | 102 | 
49 | Cc1ccc(C)c(-c2csc(NC(=O)c3ccc(S(=O)(=O)NC4CCCCC4)cc3)n2)c1 |  | 91
50 | CCCC#Cc1sc(NC(=O)c2ccc(S(=O)(=O)N3CCC(CCC)CC3)cc2)nc1-c1cc(C)ccc1Br | 111 | 97
51 | Cc1ccc(C)c(-c2csc(NC(=O)c3ccc(S(=O)(=O)N4CCCCC4)nc3)n2)c1 |  | 89
52 | Cc1ccc(C)c(-c2nc(NC(=O)c3ccc(S(=O)(=O)N4CCCCC4)cc3)sc2N2CCCCC2)c1 | 99 | 89
53 | CCc1csc(NC(=O)c2ccc(S(=O)(=O)N3CCCCC3)cc2)n1 |  | 120
54 | Cc1csc(NC(=O)c2ccc(S(=O)(=O)N3CCCCC3)cc2)n1 |  | 108
55 | Cc1ccc(C)c(-c2csc(NC(=O)c3ccc(SC4CCCCC4)cc3)n2)c1 |  | 85
56 | Cc1ccc(C)c(-c2csc(NC(=O)c3ccc(C(=O)N4CCCCC4)cc3)n2)c1 | 99 | 88
57 | Cc1ccc(C)c(-c2csc(NC(=O)c3cccc(C(=O)N4CCCCC4)c3)n2)c1 |  | 88
58 | CCCN(CCC)S(=O)(=O)c1ccc(C(=O)Nc2nc(-c3cc(C)ccc3C)cs2)cc1 | 167 | 96
59 | Cc1ccc(C)c(-c2ccc(NC(=O)c3ccc(S(=O)(=O)N4CCCCC4)cc3)cn2)c1 |  | 93
60 | CCCN(CC)S(=O)(=O)c1ccc(C(=O)Nc2nc(-c3cc(C)ccc3C)cs2)cc1 | 183 | 104
61 | CCCC#Cc1sc(NC(=O)c2ccc(S(=O)(=O)N3CCC(CCC)CC3)cc2)nc1-c1cc(C)ccc1C | 112 | 102
62 | Cc1ccccc1-c1csc(NC(=O)c2ccc(S(=O)(=O)N3CCCCC3)cc2)n1 |  | 98
63 | Cc1cccc(-c2csc(NC(=O)c3ccc(S(=O)(=O)N4CCCCC4)cc3)n2)c1 |  | 98
64 | C#CCN(C(=O)c1ccc(S(=O)(=O)N2CCCCC2)cc1)c1nc(-c2cc(C)ccc2C)cs1 |  | 102
65 | Cc1ccc(C)c(-c2nnc(NC(=O)c3ccc(S(=O)(=O)N4CCCCC4)cc3)s2)c1 |  | 90
66 | Cc1ccc(C)c(-c2csc(NC(=O)c3ccc(S(=O)(=O)C4CCCCC4)cc3)n2)c1 |  | 82
67 | Cc1ccc(C)c(-c2ccc(NC(=O)c3ccc(S(=O)(=O)N4CCCCC4)cc3)nc2)c1 |  | 93
68 | Cc1ccc(C)c(-c2nc(NC(=O)c3ccc(S(=O)(=O)N4CCCCC4)cc3)sc2-c2ccco2)c1 |  | 106
69 | CCCC#Cc1sc(NC(=O)c2ccc(S(=O)(=O)N3CCCCC3)cc2)nc1-c1cc(C)ccc1Br | 202 | 95
70 | CCCN1CCN(S(=O)(=O)c2ccc(C(=O)Nc3nc(-c4cc(C)ccc4C)cs3)cc2)CC1 |  | 80
71 | CCCc1csc(NC(=O)c2ccc(S(=O)(=O)N3CCCCC3)cc2)n1 |  | 115

Source: ChEMBL document CHEMBL4808214, “Structure-activity relationship studies in substituted sulfamoyl benzamidothiazoles that prolong NF-κB activation” (Bioorg Med Chem, 2021)
